Screening results as filed in PubChem BioAssay.
E-sel TNF inh – TNF alpha driven E-selectin expression inhibition. HUVEC TNFa-induced E-selectin immunofluorescence, high content. inhibition, % at 2 µM. AID 1246. actives 0.71% (n = 120,000);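 active = inhibition above the batch mean plus 3 SD, and confirmed as a hit on visual image review, cut at about 43% in these data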;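 also: 0% = TNF-stimulated DMSO wells and 100% = unstimulated control wells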
HSV augment – increases HSV replication in cells. HSV replication augmentation in cells, fold increase. maximum fold increase. actives 0.005% (n = 220,000). AID 1956; in the data active = maximum fold increase above about 1.5; tested in PC3 cells
zVAD death inh – blocks zVAD induced death of L929 cells | viability rescue, % at 10 µM | AID 1377 | actives 0.38% (n = 220,000) | L929 zVAD necroptosis rescue, ATP luminescence, 24 h; with zVAD 60 µM;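 active = activation, scaled between plate controls, above about 75%, limit read from the data; inactive = activation under that limit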;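 also: 0% = zVAD with DMSO and 100% = DMSO alone without zVAD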
TNF necrop inh – inhibitors of TNF-alpha induced necroptosis in Jurkat FADD-/- cells; Jurkat FADD-/- TNF necroptosis rescue, ATP luminescence, 24 h; 0 = TNF only, 100 = no-TNF cells; activation (protection from cell death), % at 10 µM; actives 0.068% (n = 220,000); AID 463075;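 active = activation, meaning protection from cell death, of at least 50% relative to plate controls; inactive = activation below 50%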;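 also: necroptosis triggered by 40 ng/mL TNF-alpha added together with compound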
Mdm2 ligase inh – inhibitors of human Mdm2 E3 ubiquitin ligase; Q00987; cell-based MDM2 ubiquitination luciferase reporter, 2 h; 0 = plate control, 100 = twice control, blank-subtracted; signal enhancement, % at 5 µM; actives 0.11% (n = 210,000); AID 1230;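 active = signal enhancement of 30% or more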;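 also: luminescence tracks abundance of the self-degrading MDM2-luciferase fusion protein; higher signal means inhibition of MDM2 E3 ligase activity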
Target sequence (Q00987 whole entry, looked up, the tested form may be a part): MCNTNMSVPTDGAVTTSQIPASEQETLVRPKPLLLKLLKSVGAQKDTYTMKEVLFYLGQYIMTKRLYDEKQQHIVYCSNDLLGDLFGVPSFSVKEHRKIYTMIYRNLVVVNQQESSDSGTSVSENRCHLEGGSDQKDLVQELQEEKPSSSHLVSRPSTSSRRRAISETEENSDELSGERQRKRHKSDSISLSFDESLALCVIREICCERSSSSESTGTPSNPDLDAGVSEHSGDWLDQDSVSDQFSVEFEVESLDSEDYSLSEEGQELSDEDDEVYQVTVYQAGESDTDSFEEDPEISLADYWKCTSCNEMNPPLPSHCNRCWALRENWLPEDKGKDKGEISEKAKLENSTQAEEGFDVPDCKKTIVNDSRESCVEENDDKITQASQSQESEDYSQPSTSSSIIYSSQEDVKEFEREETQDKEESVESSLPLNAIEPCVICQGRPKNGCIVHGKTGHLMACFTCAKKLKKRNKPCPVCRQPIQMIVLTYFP
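Test system: stable mammalian line carrying autodegrading MDM2–luciferase fusion reporter; quantity: 2000 cells in each well; times: 4 h cell settling then 2 h compound exposure, 37 °C; detection: luminescence with SteadyLite reagent, 15 min at room temperature; evaluation: percent signal gain over controls, blank-subtracted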
zVAD death conf – confirmed blocker of zVAD induced death in L929 cells; activation (protection from necroptosis), % at 10 µM; shares compounds with zVAD death inh; actives 16% (n = 760); L929 zVAD-induced necroptosis rescue, ATP luminescence, 24 h;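 active = mean protection from necroptosis of at least 50% over duplicate tests; inactive = mean protection below 50%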;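 also: 0% = cells with zVAD alone and 100% = vehicle cells without zVAD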
Active calls of the source: *. In the library only some 0.89% were active in any assay of this set; here they are far more common.

`Cc1[nH]n(-c2ccccc2)c(=O)c1C=NC1CCCCCC1` gave HSV augment inactive, zVAD death inh 79.5*, TNF necrop inh 3.0, Mdm2 ligase inh -1.6 and zVAD death conf 34.0.
Screening Cc1cc(N)n2ncc(-c3ccc(F)cc3)c2n1 returned E-sel TNF inh -9.1, HSV augment inactive, zVAD death inh 79.4*, TNF necrop inh -4.2, Mdm2 ligase inh -3.0 and zVAD death conf 42.9.
For Cc1sc(NC(=O)Nc2ccccc2)c(C(N)=O)c1C the results were HSV augment inactive, zVAD death inh 76.6*, TNF necrop inh 0.6, Mdm2 ligase inh -6.1 and zVAD death conf 0.9.
CCOc1cc(/C=N/Nc2nc3ccccc3[nH]2)cc(Br)c1OCC(=O)N(C)C was read as E-sel TNF inh 3.7, HSV augment inactive, zVAD death inh 78.5*, TNF necrop inh 42.7, Mdm2 ligase inh -12.0 and zVAD death conf 57.6*.
For CCn1nccc1C(=O)Nc1nccs1 the results were E-sel TNF inh -4.1, HSV augment inactive, zVAD death inh 85.3*, TNF necrop inh 3.6, Mdm2 ligase inh -9.0 and zVAD death conf 37.4.
Screening Cc1cc(C)c2c(N)c(C(=O)N/N=C/c3cccnc3)sc2n1 returned HSV augment inactive, zVAD death inh 78.9*, TNF necrop inh -10.3, Mdm2 ligase inh 0.2 and zVAD death conf 36.0.
For O=C(CN1C(=O)c2ccccc2C1=O)N1CCN(c2nnc(-c3ccccc3)c3ccccc23)CC1 the results were E-sel TNF inh -7.9, HSV augment inactive, zVAD death inh 0.3, TNF necrop inh -1.8 and Mdm2 ligase inh 0.4.
C(=N\Nc1ncnc2sc3c(c12)CCC3)/c1ccncc1 was read as E-sel TNF inh -11.7, HSV augment inactive, zVAD death inh 78.6*, TNF necrop inh 17.1, Mdm2 ligase inh -15.8 and zVAD death conf 43.4.
Screening Cc1ccc(S(=O)(=O)CC(CN2CCCCC2)N2CCCCC2)cc1 (configuration not stated) returned E-sel TNF inh -24.2, HSV augment inactive, zVAD death inh 80.8*, TNF necrop inh 10.4, Mdm2 ligase inh -11.5 and zVAD death conf 21.5.
CC(=O)N1N=C(c2ccco2)CC1c1cccs1 (configuration not stated) was read as E-sel TNF inh 29.2, HSV augment inactive, zVAD death inh -0.1, TNF necrop inh -3.1 and Mdm2 ligase inh 4.5.
`NS(=O)(=O)c1ccc(Oc2ccc(S(N)(=O)=O)cc2)cc1` gave HSV augment inactive, zVAD death inh -0.9, TNF necrop inh -0.3 and Mdm2 ligase inh -2.5.
Cc1cc(C(=O)N/N=C/c2ccc[nH]2)n[nH]1 was read as HSV augment inactive, zVAD death inh 89.1*, TNF necrop inh 16.0, Mdm2 ligase inh -24.9 and zVAD death conf 27.1.
O=S(=O)(CC(CN1CCOCC1)N1CCOCC1)c1ccccc1 (configuration not stated) was read as HSV augment inactive, zVAD death inh 0.4, TNF necrop inh 0.8 and Mdm2 ligase inh -7.4.
Screening N=C1S/C(=C\c2ccc(O)cc2)C(=O)N1c1ccc(F)cc1 returned E-sel TNF inh 6.1, HSV augment inactive, zVAD death inh 80.4*, TNF necrop inh 1.8, Mdm2 ligase inh 8.6 and zVAD death conf 1.4.
`Clc1ncc(CSc2ccccc2)s1` gave HSV augment inactive, zVAD death inh 90.6*, TNF necrop inh 17.9, Mdm2 ligase inh -11.8 and zVAD death conf 49.9.
Screening Cc1[nH]n(-c2ccccc2)c(=O)c1C=NC1CCCCC1 returned E-sel TNF inh 3.8, HSV augment inactive, zVAD death inh 75.1*, TNF necrop inh 2.6, Mdm2 ligase inh -29.4 and zVAD death conf 1.1.
CCCC(=O)Nc1cc(C)c(NC(=O)C23CC4CC(CC(C4)C2)C3)cn1 was read as HSV augment inactive, zVAD death inh 8.7, TNF necrop inh 0.6 and Mdm2 ligase inh 0.1.
For Cc1cc(C(=O)N/N=C/c2cccnc2)n[nH]1 the results were HSV augment inactive, zVAD death inh 83.6*, TNF necrop inh 39.4, Mdm2 ligase inh 5.5 and zVAD death conf 5.7.
`CSc1nsc(/C=C/Nc2ccc(Cl)cc2)c1C#N` gave HSV augment inconclusive, zVAD death inh 0.9, TNF necrop inh -2.4 and Mdm2 ligase inh -2.5.
`Cn1c(=O)c(C(=O)CN2CC(=O)Nc3ccccc32)c(N)n(Cc2ccccc2)c1=O` gave E-sel TNF inh -2.3, HSV augment inactive, zVAD death inh -0.7, TNF necrop inh -0.4 and Mdm2 ligase inh 3.0.
For Cc1cc(NC(=O)C2CCCCC2)ccc1NC(=O)c1ccccc1Cl the results were E-sel TNF inh -5.2, HSV augment inactive, TNF necrop inh 4.8 and Mdm2 ligase inh -3.9.
CCc1sc(C(=O)NCCc2ccc(S(N)(=O)=O)cc2)cc1Br was read as HSV augment inactive, zVAD death inh 10.0, TNF necrop inh 2.2 and Mdm2 ligase inh -9.0.
`Cc1ccc(SCCC(=O)Nc2ccccc2Br)cc1` gave E-sel TNF inh 2.2, HSV augment inactive, zVAD death inh 3.2, TNF necrop inh 1.8 and Mdm2 ligase inh -8.5.
`CCCc1cc(C(=O)Nc2nccs2)cs1` gave E-sel TNF inh -8.3, HSV augment inactive, zVAD death inh 98.6*, TNF necrop inh 38.3, Mdm2 ligase inh -32.0 and zVAD death conf 80.3*.
O=S(=O)(CC(CN1CCCCC1)N1CCCCC1)c1ccc2ccccc2c1 (configuration not stated) was read as HSV augment inactive, zVAD death inh 76.5*, TNF necrop inh -4.7, Mdm2 ligase inh -12.8 and zVAD death conf 1.7.
Screening O=C(/C=C/Nc1ccc(F)cc1F)c1cccs1 returned E-sel TNF inh -25.9, HSV augment inactive, zVAD death inh 0.3, TNF necrop inh -0.9 and Mdm2 ligase inh -73.0.
`C(=N\Nc1ncnc2sc3c(c12)CCC3)/c1cccs1` gave E-sel TNF inh -30.8, HSV augment inactive, zVAD death inh 81.1*, TNF necrop inh -14.3, Mdm2 ligase inh 2.6 and zVAD death conf 40.5.
For O=C(C[n+]1ccc(/C=N/O)cc1)NC1CCCCC1 the results were E-sel TNF inh -3.4, HSV augment inactive, zVAD death inh 3.1, TNF necrop inh 0.8 and Mdm2 ligase inh 0.2.
For N#Cc1nc(Cc2cccc3ccccc23)oc1NCCCN1CCOCC1 the results were E-sel TNF inh 27.4, HSV augment inactive, zVAD death inh -0.1, TNF necrop inh -0.8 and Mdm2 ligase inh -7.8.
`CCOC(=O)N1CCc2c(sc3ncn(Cc4ccc(F)cc4)c(=O)c23)C1` gave HSV augment inactive, zVAD death inh 0.5, TNF necrop inh 3.3 and Mdm2 ligase inh -8.6.
Screening COc1cc(/C=N\Nc2nc3ccccc3[nH]2)cc(OC)c1OC returned E-sel TNF inh -17.4, HSV augment inactive, zVAD death inh 81.2*, TNF necrop inh 14.9, Mdm2 ligase inh -15.7 and zVAD death conf 48.1.
Screening Cc1ccc(S(=O)(=O)N2CCN(C(=O)CSc3nc4ccccc4c(=O)[nH]3)CC2)cc1 returned HSV augment inactive, zVAD death inh 0.0, TNF necrop inh -1.9 and Mdm2 ligase inh -7.2.
